# INS promoter act: TRM-6 insulin promoter activation | 0.81% of 130,000 active | AID 1296 | activation, % at 2 µM | TRM-6 cells, insulin promoter eGFP reporter, imaging; plate-scaled: unstimulated 0, stimulated control 100;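 active means activation at 2 µM above a set limit, confirmed on inspection of the cell images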;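 further: share of cells whose green reporter signal exceeds an intensity cutoff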
#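 System – human fetal islet-derived TRM-6 cells with tamoxifen-inducible insulin promoter–eGFP reporter · Amount – 1,000 cells per well · Schedule – overnight tamoxifen, then two-day compound incubation at 37 °C · Detection – high-content imaging of fixed cells with Hoechst nuclear stain · Read-out – percent cells above green-intensity threshold, converted to percent activation versus plate controls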
# Active calls of the source: *. Only a selection was taken, and hits are over-represented in it overall.
SMILES,INS promoter act
Cc1nc(SCc2ccccc2)c(C(F)(F)F)c(=O)[nH]1,0.0
Cc1ccc(C(=O)NC(=S)Nc2nc(-c3cccc([N+](=O)[O-])c3)cs2)c(Cl)c1,-85.7
O=C(Cn1nnc(-c2ccncc2)n1)NCCc1ccccc1,0.0
COc1ccc(N2C(=O)CC(Sc3nc(C)c4c(n3)CCCC4)C2=O)cc1 (stereo unspecified),-6.1
CCOc1cc(C(=O)N(C)Cc2cc3cc(OC)ccc3[nH]c2=O)cc(OCC)c1OCC,3.7
COc1cccc(NC(=O)CSc2nc3c(c(=O)n2C)SC(C)C3)c1 (stereo unspecified),0.0
Cc1cc(=O)[nH]c2c(N=Nc3ccc(O)cc3)c(N)nn12,383.3*
O=C(CC1C(=O)NCCN1Cc1ccccc1C(F)(F)F)NCCc1ccccn1 (stereo unspecified),-4.8
CCOc1ccc(NC(=O)Cn2c(=O)oc3ccccc32)cc1,-7.1
CCOc1cc2[nH]c(=O)n(CC3CCC(C(=O)NCCCOC)CC3)c(=O)c2cc1OCC (stereo unspecified),171.4*
Cc1cc(NC(=O)c2ccc(Cl)cc2)no1,200.0
CCC1(CC)C(=O)NC(=O)NC1=Nc1cccc(OC)c1,167.7*
Cc1c(NC(=O)COC(=O)COc2ccc(Nc3ccccc3)cc2)c(=O)n(-c2ccccc2)n1C,133.3
N/C(=N\OC(=O)CCCOc1ccccc1)c1ccncc1,9.5
CCCC(=O)Nc1ccc(N2CCN(C(=O)c3ccccc3C)CC2)cc1,443.8*
O=C(O)CCC(=O)NNC(=O)CCC(=O)NCc1ccccc1,0.0
Cc1cc(N2CCN(S(=O)(=O)c3ccc(Cl)cc3)CC2)c2ccccc2n1,100.0*
CN(C)S(=O)(=O)Nc1ccccc1C(N)=O,35.7
CN(C)C(=O)N1CCCC(C(=O)NCc2ccccc2Cl)C1 (stereo unspecified),-7.7
CCCC(C(=O)NC1CCCCC1)N(Cc1ccco1)C(=O)CNS(=O)(=O)c1ccccc1 (stereo unspecified),77.4*
Cc1cc(OCC(=O)N2CCCC2)cc(C)c1Cl,130.8
CC(=O)Nc1ccc(NC(=O)CSc2nc(C)nc3sc(C)c(C)c23)cc1,-6.7
Cc1ccc(Sc2ncccc2COC(=O)NC(C)C)cc1,0.0
COc1ccc(C2Nc3ccccc3C(=O)N2Cc2ccco2)cc1COc1ccc(NC(C)=O)cc1 (stereo unspecified),9.1
Cc1cc(NC(=O)CCSc2nc(-c3ccco3)cc(C(F)(F)F)n2)n(-c2ccccc2)n1,21.4
SMILES,INS promoter act
Cc1ccc(OCC(=O)Nc2ccc(S(=O)(=O)N3CCN(C)CC3)cc2)cc1,405.6*
COc1cc(C(=O)NCC(=O)N/N=C(C)\C=C\c2ccccc2)cc(OC)c1OC,-6.7
CC(C)(C)c1ccc(-c2nnc(SCC(=O)NC3CCS(=O)(=O)C3)n2N)cc1 (stereo unspecified),-75.0
CCC(NS(=O)(=O)c1cn(C)nc1C)c1ccccc1 (stereo unspecified),-4.8
Nc1c(C(=O)Nc2ccccc2)sc2nc(-c3ccco3)ccc12,-80.0
Cc1nc2ccccc2c(=O)n1CC(=O)N1CCOCC1,-7.1
CCOP(=O)(O)c1ccccc1OCCCCCOc1ccccc1P(=O)(O)OCC,2.7
O=C(NCc1ccccn1)C1CCN(S(=O)(=O)c2ccccc2)CC1,0.0
Cc1cc(=O)oc(C)c1C(=O)NCc1ccco1,-9.3
Cc1cc(C(=O)COC(=O)c2ccc[nH]c2=O)c(C)n1-c1ccc(F)cc1,0.0
C=CCn1c(CCNC(=O)c2cccs2)nnc1SCC(=O)Nc1cccc(Cl)c1C,3.6
COc1ccc(Cn2c(-c3ccc(OC)cc3)nc3ccccc32)cc1,8.6
CCOC(=O)CC(NC(=O)Cn1nnc(-c2ccccc2)n1)c1ccc(OC)cc1 (stereo unspecified),-5.9
Cc1ccc(S(=O)(=O)NCCCN2CCOCC2)c(C)c1,9.7
CC(C)(C)NC(=O)C(c1ccccn1)N(C(=O)C1CSC(=O)C1)c1ccccc1F (stereo unspecified),0.0
C=CCn1c(SCCN2CCCC2)nc2c([nH]c3ccccc32)c1=O,-7.7
Cc1cc(C)c(NC(=S)N(CCCN2CCN(C)CC2)Cc2cccs2)c(C)c1,-6.7
Cc1ccnc(NC(=O)c2cc(S(=O)(=O)N3CCCCC3)ccc2Cl)c1,6.5
O=S(=O)(Nc1cc(Sc2cccc3cccnc23)c(O)c2ccccc12)c1ccccc1,169.0
COc1ccc(S(=O)(=O)N2CCN(CC(=O)Nc3cccc(F)c3)CC2)cc1,-3.2
Cc1cc(C(=O)CCl)c(C)n1CCc1ccc(F)cc1,-100.0
Cc1c(NC(=O)COC(=O)CCC(=O)c2ccc(Cl)cc2)c(=O)n(-c2ccccc2)n1C,8.3
N#C/C(=C/c1ccncc1)c1nc2ccccc2s1,127.8
CCOc1ccc(S(=O)(=O)N2CCN(c3ccccc3F)CC2)c2cccnc12,121.4
CC(C)CCNC(=S)Nc1ccccc1F,-2.7
SMILES,INS promoter act
CC(C)NC(=O)c1cc2cc(Br)ccc2oc1=O,128.6*
COCC(C)NC(=O)NC1(C(F)(F)F)Oc2ccc(Cl)cc2O1 (stereo unspecified),-71.4
COc1ccc(CN(C)c2nc(-c3cccnc3)nc3ccccc23)cc1OC,7.1
C=CCOC(=O)COc1ccc2c(C)c(C)c(=O)oc2c1,0.0
O=C(Nc1ccccc1C(=O)N1CCCC1)C1COc2ccccc2O1 (stereo unspecified),-8.3
C=CCc1cccc(/C=C/c2cc(=O)c3ccccc3[nH]2)c1O,-8.8
CCN1/C(=C\C=C(C(C)=O)C(C)=O)Sc2ccccc21,669.2*
CCn1c(=O)c2ccccc2n2c(SCC(=O)NCc3cccs3)nnc12,136.4*
CCCCn1ccnc1C(=O)c1cc(S(=O)(=O)N2CCOCC2)ccc1C,88.9*
O=C(O)/C=C/C(=O)NCCc1ccccc1,321.4*
O=C(NC1CCCc2ccccc21)C1CCN(S(=O)(=O)c2cnc[nH]2)CC1 (stereo unspecified),156.3
CC1CCN(Cc2c(O)ccc3c2O/C(=C\c2ccco2)C3=O)CC1,485.7*
Cc1ccc(NC(=O)CN2CCCN(S(=O)(=O)c3ccc(Br)s3)CC2)cc1,-3.8
c1ccc2sc(NC3=NCN(CCN4CCOCC4)CN3)nc2c1,133.3
Cc1ccc(Cn2nc(C)c(NC(=O)CCCn3nc(C)c([N+](=O)[O-])c3C)c2C)cc1,0.0
CC(C)(C)NC(=O)CN(C(=O)CS(=O)CC(=O)Nc1ccc(F)cc1)c1ccc2c(c1)OCCO2 (stereo unspecified),-9.1
Clc1ccc(OCc2nc(-c3ccncc3)no2)c(Cl)c1,8.3
COc1cc(/C=C2\C(=O)N(CCC#N)N=C2C)ccc1OCC(=O)Nc1ccccc1,-2.6
O=C(c1ccccn1)N(Cc1ccco1)C1(C(=O)NC2CCCC2)CCCCC1,80.6*
O=C(C1CC1)N(CCN(Cc1ccccc1)C(=O)C1CC1)Cc1ccccc1,250.0*
CCN(CC)S(=O)(=O)c1cccc(C(=O)Nc2nc3cc4c(cc3s2)OCCO4)c1,-4.3
COc1ccc(CNc2nc3ccccc3n2CCN2CCOCC2)cc1,462.5*
CC(C)C(=O)Nc1cccc(NC(=O)c2cc3ccccc3o2)c1,-78.6
COc1ccccc1N1CCN(S(=O)(=O)Cc2ccccc2Cl)CC1,-88.9
COc1ccccc1Oc1coc2c(CN3CCN(C)CC3)c(O)ccc2c1=O,8.1
Cc1c(C=O)c(C=O)c(C)n1Cc1ccccc1,6.7
C/C(=N\Nc1nc2ccccc2[nH]1)c1ccc(N2CCOCC2)cc1,-75.0
CCCCC(=O)Nc1ccc(NC(=O)c2ccccc2OC)cn1,0.0
CC(C)(C)OC(=O)NNC(=O)C12CC3CC(CC(C3)C1)C2,-9.1
